# Measurements taken from ChEMBL document CHEMBL1134988, “Prodrugs of 4'-demethyl-4-deoxypodophyllotoxin: synthesis and evaluation of the antitumor activity” (2002).
# Calls of active or inactive are those of the source. No cut-off for these calls is given here.
# Tests used:
# A549 = test: In vitro cytotoxicity against A549 (human lung carcinoma) cell line.; format: functional; conditions: read-out: ED50 (the source's name)
# MCF7 = test: In vitro cytotoxicity against MCF-7 (human breast carcinoma) cell line.; format: functional; conditions: read-out: ED50 (the source's name)
# Mus musculus [1] = test: Antitumor activity against Lewis lung carcinoma (LLC) cells transplanted s.c. into the auxiliary region of the BDF1 mice at a formulable dose of 0.06 mmol/kg/day; Not active; format: functional, organism-based
# Outline: (§1)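 LLC cells implanted sc in the axillary region of BDF1 mice. Dosing began 24 h later: ip injection on days 1, 5 and 9 in 5% DMSO/15% Cremophore in saline. Tumour length and width measured on day 17, with TV = L×W²/2. IR (%) = (mean control TV − mean treated TV)/mean control TV × 100.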
# SK-MEL-2 = test: In vitro cytotoxicity against SK-MEL-2 (human melanoma) cell line.; format: functional; conditions: read-out: ED50 (the source's name)
# Mus musculus [2] = test: Antitumor activity against Lewis lung carcinoma (LLC) cells transplanted s.c. into the auxiliary region of the BDF1 mice at a maximum tolerated dose of 0.3 mmol/kg/day; format: functional
# Outline: (§2)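 BDF1 mice carried sc LLC grafts in the axillary region. Starting 24 h after implantation, doses were given ip on days 1, 5 and 9. Tumour length and width were measured on day 17 and TV = L×W²/2. Inhibition rate (%) was the reduction in mean TV relative to the control group.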
# Mus musculus [3] = test: Antitumor activity against Lewis lung carcinoma (LLC) cells transplanted s.c. into the auxiliary region of the BDF1 mice at a formulable dose of 0.06 mmol/kg/day; format: functional; outline: as §1
# Mus musculus [4] = test: Antitumor activity against Lewis lung carcinoma (LLC) cells transplanted s.c. into the auxiliary region of the BDF1 mice at a maximum tolerated dose of 0.42 mmol/kg/day; format: functional; outline: as §2
# Mus musculus [5] = test: Antitumor activity against Lewis lung carcinoma (LLC) cells transplanted s.c. into the auxiliary region of the BDF1 mice at a maximum tolerated dose of 0.36 mmol/kg/day; format: functional; outline: as §2
# Mus musculus [6] = test: Antitumor activity against Lewis lung carcinoma (LLC) cells transplanted s.c. into the auxiliary region of the BDF1 mice at a maximum tolerated dose of 0.06 mmol/kg/day; format: functional; outline: as §2
SMILES,EC50 (A549) [nM],EC50 (MCF7) [nM],Inhibition rate (Mus musculus [1]),EC50 (SK-MEL-2) [nM],Inhibition rate (Mus musculus [2]) [%],Inhibition rate (Mus musculus [3]) [%],Inhibition rate (Mus musculus [4]) [%],Inhibition rate (Mus musculus [5]) [%],Inhibition rate (Mus musculus [6]) [%]
CCNC(=O)Oc1c(OC)cc([C@@H]2c3cc4c(cc3C[C@H]3COC(=O)[C@@H]32)OCO4)cc1OC,132,142,inactive,143,–,–,–,–,–
COc1cc([C@@H]2c3cc4c(cc3C[C@H]3COC(=O)[C@@H]32)OCO4)cc(OC)c1OCc1ccc(N)cc1,114,99,–,152,80,–,–,–,–
COc1cc([C@@H]2c3cc4c(cc3C[C@H]3COC(=O)[C@@H]32)OCO4)cc(OC)c1OC(=O)NC1CCCCC1,163,197,inactive,152,–,–,–,–,–
COc1cc([C@@H]2c3cc4c(cc3C[C@H]3COC(=O)[C@@H]32)OCO4)cc(OC)c1OC(=O)Nc1ccc(F)cc1,86,76,–,78,–,69,–,–,–
COc1cc([C@@H]2c3cc4c(cc3C[C@H]3COC(=O)[C@@H]32)OCO4)cc(OC)c1OC(=O)NC(C)C,153,166,inactive,165,–,–,–,–,–
COc1cc([C@@H]2c3cc4c(cc3C[C@H]3COC(=O)[C@@H]32)OCO4)cc(OC)c1OC(=O)CCCCCCCN,74,69,–,61,–,–,80,–,–
COc1ccc(NC(=O)Oc2c(OC)cc([C@@H]3c4cc5c(cc4C[C@H]4COC(=O)[C@@H]43)OCO5)cc2OC)cc1,96,93,inactive,89,–,–,–,–,–
COc1cc([C@@H]2c3cc4c(cc3[C@@H](O[C@@H]3O[C@@H]5CO[C@@H](C)O[C@H]5[C@H](O)[C@H]3O)[C@H]3COC(=O)[C@H]23)OCO4)cc(OC)c1O [ETOPOSIDE],1900,–,–,–,–,78,–,–,–
COc1cc([C@@H]2c3cc4c(cc3C[C@H]3COC(=O)[C@@H]32)OCO4)cc(OC)c1OC(=O)CCCN,92,89,–,91,–,–,–,85,–
COc1cc([C@@H]2c3cc4c(cc3C[C@H]3COC(=O)[C@@H]32)OCO4)cc(OC)c1OC(=O)CCN,97,83,–,79,85,–,–,–,–
COc1cc([C@@H]2c3cc4c(cc3C[C@H]3COC(=O)[C@@H]32)OCO4)cc(OC)c1O [4'-DEMETHYLDEOXYPODOPHYLLOTOXIN],15,18,–,12,–,13,–,–,–
COc1cc([C@@H]2c3cc4c(cc3C[C@H]3COC(=O)[C@@H]32)OCO4)cc(OC)c1OC(=O)CCCCCN,89,72,–,77,–,–,–,–,89
COc1cc([C@@H]2c3cc4c(cc3C[C@H]3COC(=O)[C@@H]32)OCO4)cc(OC)c1OC(=O)CN,12,31,–,34,33,–,–,–,–
COc1cc([C@@H]2c3cc4c(cc3C[C@H]3COC(=O)[C@@H]32)OCO4)cc(OC)c1OC(=O)[C@H](C)N,22,11,–,9,41,–,–,–,–
COc1cc([C@@H]2c3cc4c(cc3C[C@H]3COC(=O)[C@@H]32)OCO4)cc(OC)c1OC(=O)OCCCl,92,88,–,72,–,–,–,–,–
COc1cc([C@@H]2c3cc4c(cc3C[C@H]3COC(=O)[C@@H]32)OCO4)cc(OC)c1OC(=O)NCCO,62,46,–,59,–,95,–,–,–
COc1cc([C@@H]2c3cc4c(cc3C[C@H]3COC(=O)[C@@H]32)OCO4)cc(OC)c1OC(=O)[C@@H](N)Cc1ccccc1,87,72,–,59,–,–,–,80,–
COc1cc([C@@H]2c3cc4c(cc3C[C@H]3COC(=O)[C@@H]32)OCO4)cc(OC)c1OC [DESOXYPODOPHYLLOTOXIN],23,11,–,14,–,59,–,–,–
